Four compounds from ChEMBL document CHEMBL5096173, “Anti-SARS-CoV-2 Activity of Andrographis paniculata Extract and Its Major Component Andrographolide in Human Lung Epithelial Cells and Cytotoxicity Evaluation in Major Organ Cell Representatives” (J Nat Prod, 2021) can be followed below.

The test system of series [1] is SARS-CoV-2. In words: Antiviral activity against SARS CoV-2 (01/human/Jan2020/Thailand) infected in human Calu-3 cells for 2 hrs assessed as inhibition of viral replication measured after 48 hrs post infection by IFA assay. The series is classed as functional, organism-based. The following applies: for IC50: Severe acute respiratory syndrome coronavirus 2, (01/human/Jan2020/Thailand).

For series [2], the system named is SARS-CoV-2. Put plainly: Antiviral activity against SARS CoV-2 (01/human/Jan2020/Thailand) infected in human Calu-3 cells for 2 hrs assessed as inhibition of viral replication measured after 48 hrs post infection by plague assay. The series is classed as functional, organism-based. To be noted: Severe acute respiratory syndrome coronavirus 2, (01/human/Jan2020/Thailand).

Series [3] concerns SARS-CoV-2. In words: Antiviral activity against SARS CoV-2 (01/human/Jan2020/Thailand) infected in African green monkey Vero E6 cells for 2 hrs assessed as inhibition of viral replication measured after 48 hrs post infection by IFA assay. The series is classed as functional, organism-based. The following applies: Severe acute respiratory syndrome coronavirus 2, (01/human/Jan2020/Thailand), Vero C1008.

The test system of series [4] is SARS-CoV-2. In words: Antiviral activity against SARS CoV-2 (01/human/Jan2020/Thailand) infected in African green monkey Vero E6 cells assessed as inhibition of viral replication pre-infected with cells for 2 hrs followed by compound addition and measured after 48 hrs post infection by plague assay. The series is classed as functional, organism-based. To be noted: Severe acute respiratory syndrome coronavirus 2, (01/human/Jan2020/Thailand), Vero C1008.

Series [5] relates to SARS-CoV-2. In words: Antiviral activity against SARS CoV-2 (01/human/Jan2020/Thailand) infected in human Calu-3 cells for 2 hrs assessed as reduction in extracellular viral RNA measured after 48 hrs post infection by qRT-PCR analysis. The series is classed as functional, organism-based. To be noted: Severe acute respiratory syndrome coronavirus 2, dose 0.1-100 µg/ml, DDE = dose-dependent effect.

The next series relates to HepG2. Put plainly: Cytotoxicity against human HepG2 cells assessed as reduction in cell viability incubated for 48 hrs by MTT assay. The series is classed as functional. A digest of the protocol:
(§1)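 Cells plated at 5×10^4/well and exposed 48 h to 0–100 µM (or extract 0–100 µg/mL). MTT added at 0.5 mg/mL final for 4 h at 37 °C, formazan dissolved in DMSO, absorbance read at 570 nm. Data normalised to solvent control and CC50 fitted.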

A short description of series [6]: Cytotoxicity against human imHC cells assessed as reduction in cell viability incubated for 48 hrs by MTT assay. The series is classed as toxicity, cell-based. A digest of the protocol:
as §1

In a further series the test system is HK-2. Put plainly: Cytotoxicity against human HK-2 cells assessed as reduction in cell viability incubated for 48 hrs by MTT assay. The series is classed as toxicity, cell-based. The following applies: hk-2, 48 h. Summed up: as §1
Another series relates to Caco-2. Put plainly: Cytotoxicity against human Caco-2 cells assessed as reduction in cell viability incubated for 48 hrs by MTT assay. The series is classed as functional. A digest of the protocol: as §1
A further series has as its system Calu-3. In words: Cytotoxicity against human Calu-3 cells assessed as reduction in cell viability incubated for 48 hrs by MTT assay. The series is classed as functional. A digest of the protocol: as §1
For another series, the system named is SH-SY5Y. In words: Cytotoxicity against human SH-SY5Y cells assessed as reduction in cell viability incubated for 48 hrs by MTT assay. The series is classed as functional. A digest of the protocol: as §1
Series [7] is described as follows: Selectivity index, ratio of CC50 for human HepG2 to IC50 for SARS CoV-2 (01/human/Jan2020/Thailand) infected in African green monkey Vero E6 cells. The series is classed as toxicity. The following applies: read-out: Ratio CC50/IC50.
Series [8] in a line: Selectivity index, ratio of CC50 for human imHC to IC50 for SARS CoV-2 (01/human/Jan2020/Thailand) infected in African green monkey Vero E6 cells. To be noted: read-out: Ratio CC50/IC50. The series is classed as toxicity.
Series [9] is described as follows: Selectivity index, ratio of CC50 for human HK-2 to IC50 for SARS CoV-2 (01/human/Jan2020/Thailand) infected in African green monkey Vero E6 cells. The series is classed as toxicity. To be noted: HK-2 cells, read-out: Ratio CC50/IC50.
A short description of series [10]: Selectivity index, ratio of CC50 for human Caco-2 to IC50 for SARS CoV-2 (01/human/Jan2020/Thailand) infected in African green monkey Vero E6 cells. The series is classed as toxicity. The following applies: Caco-2 cells, read-out: Ratio CC50/IC50.
Series [11] is described as follows: Selectivity index, ratio of CC50 for human Calu-3 to IC50 for SARS CoV-2 (01/human/Jan2020/Thailand) infected in African green monkey Vero E6 cells. The series is classed as toxicity. To be noted: Calu-3 cells, read-out: Ratio CC50/IC50.
Series [12] can be described thus: Selectivity index, ratio of CC50 for human SH-SY5Y to IC50 for SARS CoV-2 (01/human/Jan2020/Thailand) infected in African green monkey Vero E6 cells. The series is classed as toxicity. The following applies: read-out: Ratio CC50/IC50.
In series [13] the target is Replicase polyprotein 1ab (Severe acute respiratory syndrome coronavirus 2, UniProt P0DTD1). In words: Inhibition of C-terminal His 6 tagged SARS CoV-2 main protease transfected in Escherichia coli BL21 (DE3). Set-up: species or system Severe acute respiratory syndrome-related coronavirus.
The test system of series [14] is SARS-CoV-2. Put plainly: Antiviral activity against SARS CoV-2 (01/human/Jan2020/Thailand) infected in African green monkey Vero E6 cells for assessed as inhibition of viral replication preincubated for 1 hr followed by viral adsorption for 2 hrs and measured after 48 hrs by hoechst staining based analysis. The series is classed as functional, organism-based. The following applies: Severe acute respiratory syndrome coronavirus 2, (01/human/Jan2020/Thailand), Vero C1008.

As to `C=C1CC[C@@H]2[C@](C)(CO)[C@H](O)CC[C@@]2(C)[C@@H]1C/C=C1/C(=O)OC[C@H]1O` [ANDROGRAPHOLIDE], the IC50 was 1680 nM with SARS-CoV-2 [1]; 34 nM in the series on SARS-CoV-2 [2]; 6580 nM with SARS-CoV-2 [3]; 280 nM in the series with SARS-CoV-2 [4]; 15000 nM in [13]; 19000 nM in the series with SARS-CoV-2 [14]. For the same compound, the Activity entry was “Dde” with SARS-CoV-2 [1] (Severe acute respiratory syndrome coronavirus 2, dose 0.1-100 µg/ml, DDE = dose-dependent effect); “Dde” with SARS-CoV-2 [5]; 81.52 µM in the series with HepG2; 44.55 µM in series [6]; 34.11 µM with HK-2; 52.3 µM in the series with Caco-2. Also, the figures for the Activity with Calu-3 and with SH-SY5Y were 58.03 µM and 13.19 µM, respectively. Moreover, the selectivity ratio in series [7] is 2400; in [8] it was 1310; in series [9] it was 1000; in [10], 1540; in series [11] it was 1710; in [12], 388.
On to `O=C(Nc1ccc([N+](=O)[O-])cc1Cl)c1cc(Cl)ccc1O` [NICLOSAMIDE], for which the IC50 with SARS-CoV-2 [1] was found to be 900 nM.
For the compound `CCC(CC)COC(=O)[C@H](C)N[P@](=O)(OC[C@H]1O[C@@](C#N)(c2ccc3c(N)ncnn23)[C@H](O)[C@@H]1O)Oc1ccccc1` [REMDESIVIR], the IC50 was found to be 43 nM with SARS-CoV-2 [1], 86 nM with SARS-CoV-2 [2], 2710 nM in the series on SARS-CoV-2 [3] and 2650 nM with SARS-CoV-2 [4].
In the case of `CCN(CCO)CCCC(C)Nc1ccnc2cc(Cl)ccc12` (stereo unspecified) [HYDROXYCHLOROQUINE], the IC50 in the series on SARS-CoV-2 [1] was over 50000 nM.
